Four compounds from ChEMBL document CHEMBL1212882, “Phenolic constituents isolated from Fragaria ananassa Duch. inhibit antigen-stimulated degranulation through direct inhibition of spleen tyrosine kinase activation” (Bioorg Med Chem, 2010) can be followed below.

The structures appear in SMILES notation. The source made the active and inactive calls. The calls are words filed in the database; no cut-off is given here.

Holding throughout (assay type): cell-based
Assay [1] concerns the target Tyrosine-protein kinase SYK (Rattus norvegicus) (UniProt Q64725). In words: Inhibition of spleen tyrosine kinase in rat RBL-2H3 cells assessed as inhibition of IgE-induced degranulation at 10 to 100 uM after 1 hr by beta-hexosaminidase release assay. Summed up: (§1)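 RBL-2H3 cells (2 × 10^4/well) cultured 1 h, then sensitized with anti-DNP IgE 0.45 µg/ml for 24 h. Cells were washed in Siraganian buffer A (PIPES, pH 7.2) and equilibrated in buffer B at 37 °C for 10 min. Compound was added at 37 °C for 30 min, then DNP-BSA 10 µg/ml for 10 min. Supernatant β-hexosaminidase was read with p-nitrophenyl-N-acetyl-β-D-glucosaminide at A405, corrected for direct enzyme inhibition.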

For assay [2] the target is unchanged. In words: Inhibition of spleen tyrosine kinase in rat RBL-2H3 cells assessed as inhibition of IgE-induced degranulation after 1 hr by beta-hexosaminidase release assay. An outline of the steps:
as §1

The target is the same in assay [3]. In words: Inhibition of spleen tyrosine kinase in rat RBL-2H3 cells assessed as inhibition of IgE-induced upregulation of cPLA2 level at 50 uM after 30 mins by Western blotting. An outline of the steps:
(§2)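 IgE-sensitized RBL-2H3 cells were pretreated 30 min with 50 µM compound and stimulated with DNP-BSA. Lysates were run on SDS-PAGE and transferred to PVDF. Membranes were blocked 1 h in 5% nonfat milk, probed with primary antibody overnight at 4 °C, then HRP secondary antibody 1 h at room temperature. ECL chemiluminescence detection; three independent experiments.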
Background: In western blotting, separated proteins are transferred to a membrane and probed.

Assay [4] has the same target. The experiment in a line: Inhibition of spleen tyrosine kinase in rat RBL-2H3 cells assessed as inhibition of IgE-induced upregulation of PI3K/Akt level at 50 uM after 30 mins by Western blotting. Summed up: as §2
The target is the same in assay [5]. In words: Inhibition of spleen tyrosine kinase in rat RBL-2H3 cells assessed as inhibition of IgE-induced upregulation of JNK level at 50 uM after 30 mins by Western blotting. An outline of the steps:
as §2

Assay [6] has the same target. In words: Inhibition of spleen tyrosine kinase in rat RBL-2H3 cells assessed as inhibition of IgE-induced upregulation of phospholipase 2 level at 50 uM after 30 mins by Western blotting. An outline of the steps:
as §2

For assay [7] the target is unchanged. The experiment in a line: Inhibition of spleen tyrosine kinase in rat RBL-2H3 cells assessed as inhibition of IgE-induced increase of intracellular calcium level at 50 uM after 30 mins by FLIPR assay. Summed up:
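IgE-sensitized RBL-2H3 cells (5 × 10^4/well; anti-DNP IgE 0.45 µg/ml, 24 h) were loaded with Fluo-3AM for 1 h. Cells were washed and held 30 min in loading buffer containing 50 µM compound, then stimulated with DNP-BSA 10 µg/ml. Fluorescence (ex 490/em 530 nm) was recorded on a fluorometric imaging plate reader. Means ± SEM, n = 12.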
For orientation: Calcium flux is commonly read through the fluorescence of an indicator in the cells.

The target is the same in assay [8]. The experiment in a line: Inhibition of spleen tyrosine kinase in rat RBL-2H3 cells assessed as inhibition of IgE-induced upregulation of ERK1/2 level at 50 uM after 30 mins by Western blotting. An outline of the steps: as §2
Assay [9] shares this target. In words: Inhibition of spleen tyrosine kinase in rat RBL-2H3 cells assessed as inhibition of IgE-induced increase of ROS level at 50 uM after 30 mins by FLIPR assay. An outline of the steps: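 Sensitized RBL-2H3 cells (5 × 10^4/well) took up 10 µM CM-H2DCFDA for 30 min at 37 °C and were washed twice. Cells were exposed to 50 µM compound for 30 min, then challenged with DNP-BSA 10 µg/ml. DCF fluorescence (ex 490/em 530 nm) was read on a fluorometric imaging plate reader. DPI 200 nM served as control. Means ± SEM, n = 10.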

Assay [10] has the same target. In words: Inhibition of spleen tyrosine kinase in rat RBL-2H3 cells assessed as inhibition of IgE-induced upregulation of Lyn level at 50 uM after 30 mins by Western blotting. An outline of the steps:
as §2

Assay [11] shares this target. The experiment in a line: Inhibition of spleen tyrosine kinase in rat RBL-2H3 cells assessed as inhibition of IgE-induced upregulation of p38 level at 50 uM after 30 mins by Western blotting. Summed up:
as §2

For assay [12] the target is unchanged. In words: Inhibition of spleen tyrosine kinase in rat RBL-2H3 cells assessed as inhibition of IgE-induced upregulation of phospholipase Cgamma1 level at 50 uM after 30 mins by Western blotting. Summed up: as §2

Tyrosine-protein kinase SYK (Rattus norvegicus), sequence (Q64725 whole entry, looked up): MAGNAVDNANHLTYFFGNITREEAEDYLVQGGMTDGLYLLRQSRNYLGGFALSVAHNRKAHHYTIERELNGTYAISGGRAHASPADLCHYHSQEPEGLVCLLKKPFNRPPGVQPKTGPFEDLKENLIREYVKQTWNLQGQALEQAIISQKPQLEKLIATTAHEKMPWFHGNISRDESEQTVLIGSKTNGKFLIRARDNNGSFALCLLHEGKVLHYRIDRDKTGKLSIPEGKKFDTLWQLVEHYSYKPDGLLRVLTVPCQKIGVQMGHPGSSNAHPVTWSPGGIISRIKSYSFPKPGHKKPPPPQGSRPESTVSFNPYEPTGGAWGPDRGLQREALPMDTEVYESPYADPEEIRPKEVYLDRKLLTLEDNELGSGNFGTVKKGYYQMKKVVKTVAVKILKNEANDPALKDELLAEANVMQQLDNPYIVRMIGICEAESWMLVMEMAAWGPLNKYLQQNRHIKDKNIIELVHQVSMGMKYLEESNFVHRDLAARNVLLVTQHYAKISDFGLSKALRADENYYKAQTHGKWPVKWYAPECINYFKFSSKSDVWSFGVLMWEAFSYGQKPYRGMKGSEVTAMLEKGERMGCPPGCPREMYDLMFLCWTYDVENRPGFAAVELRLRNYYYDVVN

Consider `O=C(/C=C/c1ccccc1)O[C@@H]1O[C@H](CO)[C@@H](O)[C@H](O)[C@H]1O`, for which the inhibition entry in assay [1] was “Active”.

On to `O=C(O)/C=C/c1ccc(O)cc1`, for which the inhibition entry in assay [1] was “inactive”.

With `COC(=O)/C=C/c1ccc(O[C@@H]2O[C@H](CO)[C@@H](O)[C@H](O)[C@H]2O)cc1`, in assay [2], the inhibition entry is “Dose-dependent effect”. Besides, the inhibition entry in assay [3], in assay [4], in [5], in [6], in assay [7] and in assay [8] was “Active” each time. Besides, the inhibition result in [9], in assay [11] and in [12] was “Active” each time. Further, in [10], the inhibition entry was “inactive”.

On to `O=C(O)/C=C/c1ccccc1`, for which the inhibition entry in assay [2] is “Dose-dependent effect”. The inhibition entry in assay [6], in assay [7], in assay [9] and in assay [12] was “Active” each time. Further, the inhibition entry in assay [10] was “inactive”.
